Test results from BindingDB's records for doi:10.1021/np300764u (Heinrich-Heine University, 2013).

Columns and labels:
[1] = molecular target: Receptor tyrosine-protein kinase erbB-2 (Homo sapiens, UniProt P04626); assay: Inhibition of ERBB2 (unknown origin)
Outline: (§1)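 Biochemical (cell-free) assay within a panel of 24 protein kinases. Results reported as IC50 values. Procedure as described in earlier work.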

Ephrin type-B receptor 4 = molecular target: T1, Ephrin type-B receptor 4 (Homo sapiens, UniProt P54760); assay: Inhibition of EPHB4 (unknown origin); outline: as §1
T1 sequence (P54760 whole entry): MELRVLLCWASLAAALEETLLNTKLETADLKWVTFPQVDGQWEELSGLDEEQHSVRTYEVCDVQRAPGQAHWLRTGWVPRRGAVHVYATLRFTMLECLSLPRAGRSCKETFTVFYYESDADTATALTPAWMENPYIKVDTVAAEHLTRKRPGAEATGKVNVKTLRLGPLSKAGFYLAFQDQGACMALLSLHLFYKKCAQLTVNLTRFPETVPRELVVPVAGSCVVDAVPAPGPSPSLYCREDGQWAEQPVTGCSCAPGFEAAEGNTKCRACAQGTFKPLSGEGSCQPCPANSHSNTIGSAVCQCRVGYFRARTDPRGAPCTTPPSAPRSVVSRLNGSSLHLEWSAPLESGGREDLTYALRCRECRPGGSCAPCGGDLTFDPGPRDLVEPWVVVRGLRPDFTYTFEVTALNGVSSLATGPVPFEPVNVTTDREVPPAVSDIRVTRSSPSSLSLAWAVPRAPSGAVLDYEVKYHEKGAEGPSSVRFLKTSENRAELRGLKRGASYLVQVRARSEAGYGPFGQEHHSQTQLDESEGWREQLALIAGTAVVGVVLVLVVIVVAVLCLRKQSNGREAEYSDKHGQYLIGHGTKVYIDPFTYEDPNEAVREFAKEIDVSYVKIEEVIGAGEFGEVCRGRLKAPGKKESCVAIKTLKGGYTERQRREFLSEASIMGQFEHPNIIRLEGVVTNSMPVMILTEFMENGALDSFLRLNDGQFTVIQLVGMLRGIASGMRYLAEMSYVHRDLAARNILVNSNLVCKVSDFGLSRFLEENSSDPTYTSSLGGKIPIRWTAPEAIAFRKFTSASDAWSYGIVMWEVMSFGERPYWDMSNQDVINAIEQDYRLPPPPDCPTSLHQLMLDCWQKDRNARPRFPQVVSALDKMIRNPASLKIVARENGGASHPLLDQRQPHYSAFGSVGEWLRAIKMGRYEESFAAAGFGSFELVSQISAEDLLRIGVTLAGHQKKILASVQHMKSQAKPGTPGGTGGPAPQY

Sequence of Receptor tyrosine-protein kinase erbB-2 (P04626 whole entry): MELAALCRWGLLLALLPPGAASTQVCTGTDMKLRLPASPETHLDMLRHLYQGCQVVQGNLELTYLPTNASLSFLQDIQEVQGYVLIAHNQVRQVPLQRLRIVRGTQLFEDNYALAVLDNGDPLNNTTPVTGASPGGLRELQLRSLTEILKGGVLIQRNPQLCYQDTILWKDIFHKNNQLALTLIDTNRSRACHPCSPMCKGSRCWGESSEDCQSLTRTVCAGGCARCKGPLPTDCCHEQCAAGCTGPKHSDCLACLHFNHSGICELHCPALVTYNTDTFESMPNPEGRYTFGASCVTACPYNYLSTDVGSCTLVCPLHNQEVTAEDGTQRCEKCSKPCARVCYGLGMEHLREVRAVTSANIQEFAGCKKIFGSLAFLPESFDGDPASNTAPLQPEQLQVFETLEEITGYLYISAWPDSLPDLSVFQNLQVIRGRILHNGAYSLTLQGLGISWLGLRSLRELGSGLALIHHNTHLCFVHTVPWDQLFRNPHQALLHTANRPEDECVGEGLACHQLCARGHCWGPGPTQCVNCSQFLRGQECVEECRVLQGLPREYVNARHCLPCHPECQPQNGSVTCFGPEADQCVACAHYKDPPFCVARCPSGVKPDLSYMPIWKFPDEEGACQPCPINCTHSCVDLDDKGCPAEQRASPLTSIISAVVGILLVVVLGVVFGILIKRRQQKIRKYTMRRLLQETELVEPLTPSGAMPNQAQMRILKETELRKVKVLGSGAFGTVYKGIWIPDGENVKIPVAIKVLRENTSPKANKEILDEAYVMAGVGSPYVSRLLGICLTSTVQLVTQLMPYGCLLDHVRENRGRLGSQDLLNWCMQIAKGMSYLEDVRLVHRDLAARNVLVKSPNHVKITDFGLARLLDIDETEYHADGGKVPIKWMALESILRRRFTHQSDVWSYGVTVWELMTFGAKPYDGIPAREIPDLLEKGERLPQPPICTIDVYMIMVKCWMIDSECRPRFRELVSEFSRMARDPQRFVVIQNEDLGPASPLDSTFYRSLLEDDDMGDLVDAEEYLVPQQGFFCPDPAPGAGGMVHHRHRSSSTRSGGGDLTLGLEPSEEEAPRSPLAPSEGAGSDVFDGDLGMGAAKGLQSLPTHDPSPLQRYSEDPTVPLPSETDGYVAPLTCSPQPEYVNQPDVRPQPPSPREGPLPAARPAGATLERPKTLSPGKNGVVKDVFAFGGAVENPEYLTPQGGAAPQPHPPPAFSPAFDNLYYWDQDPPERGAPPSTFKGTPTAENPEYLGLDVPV

| IC50 [1] [µM] | IC50 (Ephrin type-B receptor 4) [µM] | Structure (SMILES) |
| --- | --- | --- |
| 2.1 | – | O=NC(Cc1cc(Br)c(O)c(-c2cc(CC(N=O)C(=O)NCCc3ccc(O)c(Br)c3)cc(Br)c2O)c1)C(=O)NCCc1ccc(O)c(Br)c1 (stereo not drawn) [BASTADIN 3] |
| 2.1 | 3.4 | O=NC(Cc1cc(Br)c(O)c(Oc2ccc(CCNC(=O)C(Cc3cc(Br)c(O)c(-c4cc(CC(N=O)C(=O)NCCc5ccc(O)c(Br)c5)cc(Br)c4O)c3)N=O)cc2Br)c1)C(=O)NCCc1ccc(O)c(Br)c1 (stereo not drawn) [Sesquibastadin 1] |
